Laboratory results as given in PubChem BioAssay.
Activity calls are given as the source filed them.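 How the source made its calls, unless noted: active means a full or partial loss of lipid-probe fluorescence in the fish gall bladder, intestine or both, judged by eye; inactive means no fluorescence loss, or compound toxic to the fish.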

Assay: inhibitors of larval lipid processing in zebrafish, primary screen, whole organism, PED6 fluorescence, gall bladder and intestine (AID 686);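 further: larvae 5 to 7 days old with five fish per well; signal comes from phospholipase A2 cleavage of quenched PED6 carried via bile; overnight exposure to compound and PED6 before scoring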
Details: Zebrafish larvae PED6 lipid processing, fluorescence scoring; screened at 20 µM (by protocol)
How it was run: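 Test system – live zebrafish larvae aged 5-7 days, whole organism · Buffer or medium – E3 fish medium · Reagent – quenched phospholipase substrate PED6, 100 nM final, ingested by larvae · Doses – 20 µM single dose · Incubation – overnight compound and PED6 incubation · Technique – visual fluorescence microscopy scoring of gall bladder, gut · Read-out basis – visual per-well fluorescence inhibition score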

SMILES | outcome
O=C(c1ccc(=O)oc1)N1CCN(c2ccc(F)cc2)CC1 | inactive
CC(C)(C)C1=Nn2c(nnc2-c2ccco2)SC1 | inactive
COc1cc(OC)cc(C(=O)N2CCC(N3CCCCCC3)CC2)c1 | inactive; toxic
COc1cc(=O)n2c(-c3ccccc3)csc2n1 | inactive
COc1ccccc1OCC(=O)Nc1ccc(S(=O)(=O)Nc2cc(C)nc(C)n2)cc1 | inactive
COCCCNC(=O)c1c(N)n(/N=C/c2cccs2)c2nc3ccccc3nc12 | inactive
CCOC(=O)CNS(=O)(=O)c1cc(-c2nn(C)c(=O)c3ccccc23)ccc1C | inactive
N#CC1=C(SCc2ccccc2)NC2=C(C(=O)CCC2)C1c1ccc2c(c1)OCO2 (stereo not drawn) | inactive
CCOC(=O)c1[nH]c2cc3c(cc2c1NC(=O)CN1CCc2ccccc2C1)OCO3 | inactive
CCOC(=O)c1ccc(NC(=O)CCC(CC)C(=O)O)cc1 (stereo not drawn) | inactive
CCOC(=O)CSc1nc2ccccc2c(=O)n1C | inactive
CC(O)Cn1ccccc1=N (stereo not drawn) | inactive
CC1CN(C2CCN(S(=O)(=O)Cc3ccccc3)CC2)CC(C)O1 (stereo not drawn) | inactive
CN1CCN(c2ncnc3c2[nH]c2ccc(F)cc23)CC1 | inactive
COc1cc(-c2nn3c(C4CCCCC4)nnc3s2)cc(OC)c1OC | inactive
O=C1OC(Nc2ccc(Br)cn2)c2ccccc21 (stereo not drawn) | inactive
Cc1nnc2n(Cc3ccccc3)c(=O)c3c4c(sc3n12)CN(Cc1ccccc1)CC4 | inactive
O=C(O)C(Cc1c[nH]c2ccccc12)NS(=O)(=O)c1cccc2nsnc12 (stereo not drawn) | inactive
Cc1ccc(C(=O)C2=C(O)C(=O)N(c3ncccn3)C2c2ccc(Cl)cc2)o1 (stereo not drawn) | inactive
CC(=O)C1(C)OC(N)=C(C#N)C(c2ccccc2)C1(C#N)C#N (stereo not drawn) | inactive

SMILES | outcome
CCCCOc1ccccc1/C=c1/sc2nc(-c3oc4ccccc4c3C)nn2c1=O | inactive
CCCOc1ccc(/C(O)=C2/C(=O)C(=O)N(CCN(C)C)C2c2ccncc2)cc1 (stereo not drawn) | inactive
Cc1onc(-c2ccccc2Cl)c1C(=O)N1CCN(c2nc3ccccc3s2)CC1 | inactive
COc1ccc2oc(=O)c(-c3nc(C)cs3)cc2c1 | inactive
CCOC(=O)CSc1nc(NC#N)nc(N(CC)CC)n1 | inactive
CCOc1ccc(/C(O)=C2/C(=O)C(=O)N(CCN(C)C)C2c2ccccc2)cc1Cl (stereo not drawn) | inactive
CCCCOC(=O)Nc1ccc(S(=O)(=O)Nc2nc(C)cc(C)n2)cc1 | inactive
COc1ccc(C=NCCC2(O)CC(C)N(C)CC2C)cc1 (stereo not drawn) | inactive
Cc1ccc(C(C)C)c(OCCNc2nc3c(c(=O)n(C)c(=O)n3C)n2C)c1 | inactive
CCOC(=O)CCc1c(C)c(C#N)c2nc3ccccc3n2c1-n1ccnc1C | inactive
C=CCSc1nc(C)c(CC=C)c(=O)[nH]1 | inactive
CC1C[C@@]2(NC(=O)NC2=O)C(C)CN1C (stereo partly drawn) | inactive
Cc1nnc(C)n1/N=C/c1cc(Br)cc(Br)c1O | inactive
Clc1ccc2[nH]c3c(NCCN4CCOCC4)ncnc3c2c1 | inactive
Cc1cc(C)n(CC(=O)N2c3ccccc3Sc3ccccc32)n1 | inactive
Cn1c(NCC(O)c2ccccc2)nc2c1c(=O)n(Cc1ccc(Cl)c(Cl)c1)c(=O)n2C (stereo not drawn) | inactive
COc1ccccc1-c1nn2c(-c3ccco3)nnc2s1 | inactive
CCCCNC(=O)c1c(N)n(/N=C/c2cccnc2)c2nc3ccccc3nc12 | inactive
CCOc1ccc(C2C(C(=O)c3ccc(C)o3)=C(O)C(=O)N2CCCN(CC)CC)cc1 (stereo not drawn) | inactive

Assay: inhibitors of Chlamydomonas gravitaxis, primary screen, whole organism, Chlamydomonas reinhardtii, WT vs cilia-less mutant, absorbance, 96-well (AID 463189;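 active means inhibition at or above 50% relative to wild type and mutant plate controls; inactive means inhibition below 50%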;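 further: 0% = wild type cc124 cells in DMSO and 100% = ciliumless bld1 mutant cells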)
Details: OD600 absorbance, 2 days, at 10 µM, hits give high values

SMILES | inhibition
O=C(c1ccc(=O)oc1)N1CCN(c2ccc(F)cc2)CC1 | 31% (inactive)
CC(C)(C)C1=Nn2c(nnc2-c2ccco2)SC1 | -3.69% (inactive)
COc1cc(OC)cc(C(=O)N2CCC(N3CCCCCC3)CC2)c1 | 29.1% (inactive)
COc1cc(=O)n2c(-c3ccccc3)csc2n1 | 5.32% (inactive)
COc1ccccc1OCC(=O)Nc1ccc(S(=O)(=O)Nc2cc(C)nc(C)n2)cc1 | -4.91% (inactive)
COCCCNC(=O)c1c(N)n(/N=C/c2cccs2)c2nc3ccccc3nc12 | 24.1% (inactive)
CCOC(=O)CNS(=O)(=O)c1cc(-c2nn(C)c(=O)c3ccccc23)ccc1C | -1.44% (inactive)
N#CC1=C(SCc2ccccc2)NC2=C(C(=O)CCC2)C1c1ccc2c(c1)OCO2 (stereo not drawn) | -2.38% (inactive)
CCOC(=O)c1[nH]c2cc3c(cc2c1NC(=O)CN1CCc2ccccc2C1)OCO3 | 25.5% (inactive)
CCOC(=O)c1ccc(NC(=O)CCC(CC)C(=O)O)cc1 (stereo not drawn) | -1.41% (inactive)
CCOC(=O)CSc1nc2ccccc2c(=O)n1C | -11.1% (inactive)
CC(O)Cn1ccccc1=N (stereo not drawn) | 21.9% (inactive)
CC1CN(C2CCN(S(=O)(=O)Cc3ccccc3)CC2)CC(C)O1 (stereo not drawn) | 32.6% (inactive)
CN1CCN(c2ncnc3c2[nH]c2ccc(F)cc23)CC1 | 32.3% (inactive)
COc1cc(-c2nn3c(C4CCCCC4)nnc3s2)cc(OC)c1OC | 12.1% (inactive)
O=C1OC(Nc2ccc(Br)cn2)c2ccccc21 (stereo not drawn) | -9.02% (inactive)
Cc1nnc2n(Cc3ccccc3)c(=O)c3c4c(sc3n12)CN(Cc1ccccc1)CC4 | 31.3% (inactive)
O=C(O)C(Cc1c[nH]c2ccccc12)NS(=O)(=O)c1cccc2nsnc12 (stereo not drawn) | -3.63% (inactive)
Cc1ccc(C(=O)C2=C(O)C(=O)N(c3ncccn3)C2c2ccc(Cl)cc2)o1 (stereo not drawn) | 5.76% (inactive)
CC(=O)C1(C)OC(N)=C(C#N)C(c2ccccc2)C1(C#N)C#N (stereo not drawn) | 23.7% (inactive)

SMILES | inhibition
CCCCOc1ccccc1/C=c1/sc2nc(-c3oc4ccccc4c3C)nn2c1=O | -7.58% (inactive)
CCCOc1ccc(/C(O)=C2/C(=O)C(=O)N(CCN(C)C)C2c2ccncc2)cc1 (stereo not drawn) | 8.14% (inactive)
Cc1onc(-c2ccccc2Cl)c1C(=O)N1CCN(c2nc3ccccc3s2)CC1 | 13% (inactive)
COc1ccc2oc(=O)c(-c3nc(C)cs3)cc2c1 | 26.4% (inactive)
CCOC(=O)CSc1nc(NC#N)nc(N(CC)CC)n1 | -12.7% (inactive)
CCOc1ccc(/C(O)=C2/C(=O)C(=O)N(CCN(C)C)C2c2ccccc2)cc1Cl (stereo not drawn) | 2.01% (inactive)
CCCCOC(=O)Nc1ccc(S(=O)(=O)Nc2nc(C)cc(C)n2)cc1 | -15.6% (inactive)
COc1ccc(C=NCCC2(O)CC(C)N(C)CC2C)cc1 (stereo not drawn) | 7.82% (inactive)
Cc1ccc(C(C)C)c(OCCNc2nc3c(c(=O)n(C)c(=O)n3C)n2C)c1 | -2.79% (inactive)
CCOC(=O)CCc1c(C)c(C#N)c2nc3ccccc3n2c1-n1ccnc1C | 21.4% (inactive)
C=CCSc1nc(C)c(CC=C)c(=O)[nH]1 | 31.6% (inactive)
CC1C[C@@]2(NC(=O)NC2=O)C(C)CN1C (stereo partly drawn) | 6.02% (inactive)
Cc1nnc(C)n1/N=C/c1cc(Br)cc(Br)c1O | 4.5% (inactive)
Clc1ccc2[nH]c3c(NCCN4CCOCC4)ncnc3c2c1 | 2.54% (inactive)
Cc1cc(C)n(CC(=O)N2c3ccccc3Sc3ccccc32)n1 | 14.7% (inactive)
Cn1c(NCC(O)c2ccccc2)nc2c1c(=O)n(Cc1ccc(Cl)c(Cl)c1)c(=O)n2C (stereo not drawn) | 75.1% (active)
COc1ccccc1-c1nn2c(-c3ccco3)nnc2s1 | 10.9% (inactive)
CCCCNC(=O)c1c(N)n(/N=C/c2cccnc2)c2nc3ccccc3nc12 | 29% (inactive)
CCOc1ccc(C2C(C(=O)c3ccc(C)o3)=C(O)C(=O)N2CCCN(CC)CC)cc1 (stereo not drawn) | 0.749% (inactive)
